Measurements from different studies.
Each line is one published result; the experiments were not run side by side.
Observed: microbial growth

Compound	organism	test	system	setting	MIC
c1ccc2c(-c3nc4ccccc4[nH]3)c3ccccc3cc2c1	Aspergillus niger		ATCC16404		256 µg/mL
Cc1ccc(C)n1-c1ccc(-c2nnc(-c3c(Cl)cccc3Cl)[nH]2)cc1	Aspergillus niger	broth dilution	ATCC6275		2 µg/mL
CC1=NN(CNc2ccc(Cl)cc2)C(=O)C1=NNn1c(-c2ccccc2)nc2ccccc2c1=O	Aspergillus niger	broth dilution			51.5 µM
O=c1[nH]c(NCc2ccc(Cl)c(Cl)c2)nc2ncn(CCCCCN3CCOCC3)c12	Bacteroides fragilis	agar dilution		48 h	> 32 µg/mL
O=[N+]([O-])c1cccc(-c2nc3ccccc3[nH]2)c1	Aspergillus niger		ATCC16404		512 µg/mL
CCCCCCCCCCCCN1CCNCC1	Lodderomyces parapsilosis		ATCC22019		1.95 µg/mL
Cc1ccc(C)n1-c1ccc(-c2nnco2)cc1	Aspergillus niger	broth dilution	ATCC6275		125 µg/mL
CC1=NN(CNc2ccc(C(=O)O)cc2)C(=O)C1=NNn1c(-c2ccccc2)nc2ccccc2c1=O	Aspergillus niger	broth dilution			50.5 µM
Cc1ccc2nc(-c3ccc([N+](=O)[O-])cc3)[nH]c2c1	Aspergillus niger		ATCC16404		512 µg/mL
Cc1ccc(C)n1-c1ccc(-c2nnc(-c3ccc(N(C)C)cc3)[nH]2)cc1	Aspergillus niger	broth dilution	ATCC6275		62.5 µg/mL
CCCCCCCCCN1CCNCC1	Lodderomyces parapsilosis	broth dilution	ATCC22019	48 h	> 31.3 µg/mL
Cc1ccc(C)n1-c1ccc(-c2nnc(-c3ccccc3Cl)[nH]2)cc1	Aspergillus niger	broth dilution	ATCC6275		8 µg/mL
Cc1ccc2nc(-c3ccc([N+](=O)[O-])cc3)n(Cc3ccccc3)c2c1	Aspergillus niger		ATCC16404		256 µg/mL
Fc1ccc(C2(Cn3cncn3)CO2)c(F)c1 (stereo not shown)	Lodderomyces parapsilosis	broth dilution	ATCC22019	48 h	> 31.3 µg/mL
CCOc1ccc(-c2nc3ccccc3n2Cc2ccccc2)cc1	Aspergillus niger		ATCC16404		256 µg/mL
CN1CCNCC1	Lodderomyces parapsilosis	broth dilution	ATCC22019	48 h	> 31.3 µg/mL
C=CCn1c(-c2ccc([N+](=O)[O-])cc2)nc2ccccc21	Aspergillus niger		ATCC16404		256 µg/mL
CCCCCCCCCCN1CCNCC1	Lodderomyces parapsilosis	broth dilution	ATCC22019	48 h	15.6 µg/mL
CC1=NN(CNc2ccc(O)cc2)C(=O)C1=NNn1c(-c2ccccc2)nc2ccccc2c1=O	Aspergillus niger	broth dilution			107 µM
CCCCCCCCN1CCNCC1	Lodderomyces parapsilosis	broth dilution	ATCC22019	48 h	> 31.3 µg/mL
O=c1[nH]c(NCc2ccc(Cl)c(Cl)c2)nc2ncn(CCN3CCOCC3)c12	Bacteroides fragilis	agar dilution		48 h	> 32 µg/mL
Cc1ccc2nc(-c3ccc([N+](=O)[O-])cc3)n(Cc3ccccc3Cl)c2c1	Aspergillus niger		ATCC16404		128 µg/mL
CCCCCCCCCCCCCN1CCN(CC(O)(Cn2cncn2)c2ccc(F)cc2F)CC1 (stereo not shown)	Lodderomyces parapsilosis	broth dilution	ATCC22019	48 h	< 0.24 µg/mL
Cc1ccc2nc(-c3ccc(Cl)cc3)[nH]c2c1	Aspergillus niger		ATCC16404		256 µg/mL
OC(CN1CCOCC1)(Cn1cncn1)c1ccc(F)cc1F (stereo not shown)	Lodderomyces parapsilosis	broth dilution	ATCC22019	48 h	31.3 µg/mL
